Reference: ChEMBL document CHEMBL3091343, “Nicotinamide phosphoribosyltransferase inhibitors, design, preparation, and structure-activity relationship” (J Med Chem, 2013)

Key:
[1] = Cytotoxicity against human W1L2 cells assessed as growth inhibition after 72 hrs by trypan blue assay; assay type: functional, cell-based; details: WIL2, 72 h
[2] = system: Mus musculus; assay: Toxicity in human A2780 cells xenografted NMRI/nude mouse containing small tumors assessed as effect on body weight at 0.63 to 2.5 mg/kg, ip bid administered for 5 days measured at day 14 relative to vehicle-treated control; assay type: organism-based; design: dose 0.63-2.5 mg/kg, route intraperitoneal; details: in vivo, 120 h
[3] = AUC in NMRI mouse at 50 mg/kg, iv; assay type: ADME, organism-based; design: dose 50 mg/kg, route intravenous; details: plasma
Procedure, shortened: (§1)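 Mouse PK after a single i.v. dose. Plasma proteins were precipitated with acetonitrile containing internal standard (3:1 v/v). Samples were analysed by UPLC-MS/MS on a C18 column at 40°C with an acetonitrile–0.05% formic acid gradient, using positive electrospray MRM. Parameters were derived by non-compartmental analysis.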

[4] = Clearance in NMRI mouse at 50 mg/kg, iv; assay type: ADME, organism-based; design: dose 50 mg/kg, route intravenous; details: in vivo; procedure, shortened: as §1
[5] = Apparent volume of distribution in NMRI mouse at 50 mg/kg, iv; assay type: ADME, organism-based; design: dose 50 mg/kg, route intravenous; details: in vivo, read-out: Vz; procedure, shortened: as §1
[6] = Cmax in NMRI mouse at 50 mg/kg, iv; assay type: ADME, organism-based; design: dose 50 mg/kg, route intravenous; details: in vivo; procedure, shortened: as §1
[7] = Tmax in NMRI mouse at 50 mg/kg, iv; assay type: ADME, organism-based; design: dose 50 mg/kg, route intravenous; details: in vivo; procedure, shortened: as §1
[8] = Half life in NMRI mouse at 50 mg/kg, iv; assay type: ADME, organism-based; design: dose 50 mg/kg, route intravenous; details: in vivo; procedure, shortened: as §1
[9] = Toxicity in ip dosed NMRI mouse assessed as blood cell count administered as bid for 5 days; assay type: organism-based; details: in vivo
[10] = Toxicity in ip dosed NMRI mouse assessed as body weight loss administered as bid for 5 days; assay type: organism-based; details: in vivo
[11] = target: Nicotinamide phosphoribosyltransferase (Homo sapiens, UniProt P43490); assay: Inhibition of NAMPT in human HepG2 cells using [14C]-nicotinamide/PRPP as substrate assessed as formation of [14C]-nicotinamide mononucleotide after 1 hr by liquid scintillation counting analysis; assay type: cell-based
Sequence of Nicotinamide phosphoribosyltransferase (P43490 whole entry): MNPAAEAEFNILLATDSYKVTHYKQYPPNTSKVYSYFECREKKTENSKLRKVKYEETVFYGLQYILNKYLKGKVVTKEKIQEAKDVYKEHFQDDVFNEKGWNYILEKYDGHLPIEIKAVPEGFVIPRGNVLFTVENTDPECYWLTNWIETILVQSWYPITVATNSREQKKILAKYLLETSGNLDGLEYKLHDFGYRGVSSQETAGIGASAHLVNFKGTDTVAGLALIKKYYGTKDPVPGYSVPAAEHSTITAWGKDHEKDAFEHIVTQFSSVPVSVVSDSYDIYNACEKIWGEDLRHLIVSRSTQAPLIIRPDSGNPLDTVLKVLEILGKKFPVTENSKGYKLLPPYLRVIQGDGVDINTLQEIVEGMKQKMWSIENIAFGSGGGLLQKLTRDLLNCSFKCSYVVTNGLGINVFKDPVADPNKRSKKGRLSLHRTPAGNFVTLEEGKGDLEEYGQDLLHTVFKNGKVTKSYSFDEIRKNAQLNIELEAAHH

[12] = system: Mus musculus; assay: Toxicity in human A2780 cells xenografted NMRI/nude mouse containing large tumors assessed as effect on body weight at 3 mg/kg, ip bid administered for 10 days; details: in vivo
[13] = system: Mus musculus; assay: Toxicity in human A2780 cells xenografted NMRI/nude mouse containing large tumors assessed as effect on body weight at 5 to 10 mg/kg, ip bid administered for 10 days measured during compound administration; details: in vivo, 240 h

Structure (SMILES) | IC50 [1] | Activity [2] | AUC [3] | clearance [4] | Vd [5] | Cmax [6] | Tmax [7] | half-life [8] | MTD at 120 h [9] | MTD at 120 h [10] | IC50 [11] | Activity [12] | Activity [13]
C#CCN(Cc1cc2c(O)nc(C)nc2cc1Br)c1ccc(C(=O)NCc2cccnc2)cc1 | 2.8 nM | – | – | – | – | – | – | – | – | – | – | – | –
N#CNC(=Nc1ccncc1)NCCCCCCS(=O)(=O)N(OCCN1CCOCC1)C1CCCCC1 | – | Non-toxic | 10200 ng·h/mL | 81.8 mL/min/kg | 1.28 L/kg | 14100 ng/mL | 4.8 min | 10.8 min | < 10 mg/kg | < 10 mg/kg | 0.3 nM | Non-toxic | Toxic
